{"source": "ChEMBL document CHEMBL4400543", "about": "“Identification and Characterization of AES-135, a Hydroxamic Acid-Based HDAC Inhibitor That Prolongs Survival in an Orthotopic Mouse Model of Pancreatic Cancer” (J Med Chem, 2019)", "key": {"[1]": {"test": "Drug uptake in NSG mouse serum at 40 mg/kg, ip administered daily for 5 days by HPLC-MS/MS analysis", "type": "ADME, organism-based", "settings": "read-out: Drug uptake", "summary_of_the_method": "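NSG mice dosed IP once daily for 5 days at 10 or 40 mg/kg, n = 6. Blood collected 5 h after the final injection for serum drug concentration, reported ± SD.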"}, "Homo sapiens": {"organism": "Homo sapiens", "test": "Cytotoxicity against human D458 cells at 39 nM after 72 hrs by Presto Blue assay", "type": "functional, cell-based", "summary_of_the_method": "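D425 and D458 medulloblastoma cells in DMEM high glucose with 20% FBS, seeded at 1000 cells/well in medium with 1% FBS. Twofold dilutions from 20 μM down to 39 nM. Exposed 3 days at 37 °C. Presto Blue added about 4 h before fluorescence read (540–570 nm). IC50 from % viability versus log concentration.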"}, "[2]": {"test": "Half life in ICR/CD1 mouse hepatocytes at 1 uM up to 120 mins by LC-MS/MS analysis", "type": "ADME, cell-based, Hepatocyte", "settings": "2 h"}, "[3]": {"target": "Signal transducer and activator of transcription 5B (Homo sapiens) (UniProt P51692)", "sequence (P51692 whole entry)": "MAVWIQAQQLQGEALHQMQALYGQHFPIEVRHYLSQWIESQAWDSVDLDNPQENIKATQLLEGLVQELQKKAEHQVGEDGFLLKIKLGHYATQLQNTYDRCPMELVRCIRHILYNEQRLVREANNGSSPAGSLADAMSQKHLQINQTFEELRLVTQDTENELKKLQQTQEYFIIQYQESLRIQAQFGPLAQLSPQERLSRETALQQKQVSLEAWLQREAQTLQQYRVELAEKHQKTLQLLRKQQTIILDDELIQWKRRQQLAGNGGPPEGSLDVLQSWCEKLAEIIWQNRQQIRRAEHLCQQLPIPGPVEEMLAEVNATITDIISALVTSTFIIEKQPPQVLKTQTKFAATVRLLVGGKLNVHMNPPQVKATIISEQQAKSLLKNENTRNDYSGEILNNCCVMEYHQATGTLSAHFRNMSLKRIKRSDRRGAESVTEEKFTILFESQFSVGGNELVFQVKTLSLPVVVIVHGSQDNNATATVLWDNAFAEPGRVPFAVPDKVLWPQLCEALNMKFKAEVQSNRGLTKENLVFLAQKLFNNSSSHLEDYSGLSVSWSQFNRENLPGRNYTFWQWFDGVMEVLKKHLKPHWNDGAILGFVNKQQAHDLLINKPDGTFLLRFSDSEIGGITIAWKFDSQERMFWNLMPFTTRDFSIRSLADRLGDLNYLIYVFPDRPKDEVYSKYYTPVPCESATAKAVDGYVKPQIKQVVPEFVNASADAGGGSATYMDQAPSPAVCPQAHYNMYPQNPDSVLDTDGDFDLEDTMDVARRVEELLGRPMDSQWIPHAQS", "test": "Inhibition of STAT5b phosphorylation at Y694 in human MV4-11 cells at 10 uM after 5 hrs by Western blot method", "type": "cell-based", "summary_of_the_method": "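Run on 4–15% SDS-PAGE and transferred to PVDF. Primary antibodies 1:1000 overnight at 4 °C, HRP or fluorescent secondary 1:5000, ECL detection, β-actin loading control.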"}, "[4]": {"target": "T1, Protein deacetylase HDAC6 (Homo sapiens, UniProt Q9UBN7)", "T1 sequence (Q9UBN7 whole entry)": "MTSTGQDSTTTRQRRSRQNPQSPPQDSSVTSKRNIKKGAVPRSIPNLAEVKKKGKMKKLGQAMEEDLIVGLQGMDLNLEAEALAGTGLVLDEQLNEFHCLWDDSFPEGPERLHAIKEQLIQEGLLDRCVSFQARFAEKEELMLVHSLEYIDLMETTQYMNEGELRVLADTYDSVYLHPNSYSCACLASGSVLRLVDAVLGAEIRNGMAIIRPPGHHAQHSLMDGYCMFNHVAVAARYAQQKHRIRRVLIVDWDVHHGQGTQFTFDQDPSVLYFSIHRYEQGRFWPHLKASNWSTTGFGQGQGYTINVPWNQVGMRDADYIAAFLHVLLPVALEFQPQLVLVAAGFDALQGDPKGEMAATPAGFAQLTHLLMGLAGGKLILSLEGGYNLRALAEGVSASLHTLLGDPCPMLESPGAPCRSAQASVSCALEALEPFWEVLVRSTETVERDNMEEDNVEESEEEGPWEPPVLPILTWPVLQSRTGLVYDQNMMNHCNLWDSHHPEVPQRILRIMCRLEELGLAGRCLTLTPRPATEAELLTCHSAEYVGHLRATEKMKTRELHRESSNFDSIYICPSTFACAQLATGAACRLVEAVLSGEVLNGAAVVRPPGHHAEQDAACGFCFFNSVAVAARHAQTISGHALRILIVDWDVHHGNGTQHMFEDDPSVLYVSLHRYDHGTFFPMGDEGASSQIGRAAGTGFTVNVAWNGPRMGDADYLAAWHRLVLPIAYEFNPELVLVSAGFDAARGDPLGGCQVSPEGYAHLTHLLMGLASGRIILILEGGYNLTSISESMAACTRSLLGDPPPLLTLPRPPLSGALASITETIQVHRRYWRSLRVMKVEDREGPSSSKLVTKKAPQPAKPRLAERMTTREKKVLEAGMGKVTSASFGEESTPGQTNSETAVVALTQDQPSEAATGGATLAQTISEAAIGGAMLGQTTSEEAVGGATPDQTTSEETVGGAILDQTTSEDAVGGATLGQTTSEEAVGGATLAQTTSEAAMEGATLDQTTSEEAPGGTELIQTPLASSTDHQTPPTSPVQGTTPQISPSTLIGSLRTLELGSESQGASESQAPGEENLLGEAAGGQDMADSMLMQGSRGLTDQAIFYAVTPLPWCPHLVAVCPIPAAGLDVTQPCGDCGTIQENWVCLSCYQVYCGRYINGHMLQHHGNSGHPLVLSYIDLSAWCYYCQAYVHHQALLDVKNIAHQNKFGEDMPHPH", "test": "Inhibition of recombinant human HDAC6 expressed in SF9 baculoviral system using FAM-labeled acetylated peptide as substrate by EMSA", "summary_of_the_method": "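Full-length recombinant human enzyme from an Sf9 baculovirus system, in 100 mM HEPES pH 7.5 with 25 mM KCl, 0.1% BSA, 0.01% Triton X-100 and 1% DMSO. Final enzyme was 0.5 nM for HDAC3, 60 nM for HDAC6 and 5.0 nM for HDAC8. FAM-acetylated peptide was 1 μM. The read-out was product/(substrate+product) by microfluidic mobility shift, with inhibition set against DMSO and no-enzyme controls (quadruplicate). Compounds were tested at 12 threefold-spaced concentrations, and IC50 came from a four-parameter sigmoid fit.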"}}, "note": "Calls of active or inactive are those of the source. No cut-off for these calls is given here.", "data": [{"compound": "CC(C)(C)c1ccc(CN(C(=O)CN(Cc2c(F)c(F)c(F)c(F)c2F)S(=O)(=O)c2ccc(F)cc2)c2ccc(C(=O)NO)cc2)cc1", "values": [{"measurement": "concentration at 120 h", "setting": "[1]", "value": 2640, "unit": "nM"}, {"measurement": "Activity", "setting": "Homo sapiens", "value": "Active"}, {"measurement": "t1/2", "setting": "[2]", "value": 38.5, "unit": "min"}, {"measurement": "inhibition", "setting": "[3]", "value": "inactive"}, {"measurement": "IC50", "setting": "[4]", "value": 190, "unit": "nM"}]}]}
